{"source": "ChEMBL document CHEMBL1122457", "about": "“Derivatives of beta-adrenergic antagonists. N-Nitrosopropranolol and N-hydroxypropranolol and its aldonitrone” (J Med Chem, 1983)", "key": {"[1]": {"species": "Rattus norvegicus", "assay": "Mutagenic activity (Ames Salmonella Test) in the presence of rat liver S-9 fraction in TA-100 strain", "format": "functional", "outline": "(§1)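 Liver 9000g supernatant (1.0 mg protein, PBS-diluted, filtered) plus NADPH (1 mg/plate) went into histidine/biotin-supplemented top agar with overnight TA-98 or TA-100 culture. Compound in Me2SO was added last, with Me2SO as control. His+ revertants were counted after 40 h at 37 °C in the dark, averaging ≥2 plates.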"}, "[2]": {"species": "Rattus norvegicus", "assay": "Mutagenic activity (Ames Salmonella Test) in the presence of rat liver S-9 fraction in TA-98 strain", "format": "functional", "outline": "as §1"}, "[3]": {"species": "Rattus norvegicus", "assay": "Toxicity (Ames Salmonella Test) in the presence of rat liver S-9 fraction in TA-100 strain (4*10e6 dilution)", "format": "organism-based", "outline": "(§2)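 TA-100 bacteria are exposed to varying compound concentrations for 30 min at 37 °C. They are then diluted to about 10³ bacteria/mL and plated on histidine-enriched (4.5 mM) agar. Surviving colonies are counted.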"}, "[4]": {"species": "Rattus norvegicus", "assay": "Toxicity (Ames Salmonella Test) in the presence of rat liver S-9 fraction in TA-100 strain at a conc. of 1000 ug (4*10e6 dilution)", "format": "organism-based", "outline": "as §2"}, "[5]": {"species": "Rattus norvegicus", "assay": "Mutagenic activity (Ames Salmonella Test) in the presence of rat liver S-9 fraction in TA-100 strain at a conc. of 1000 ug", "format": "functional", "outline": "as §1"}, "[6]": {"species": "Rattus norvegicus", "assay": "Mutagenic activity (Ames Salmonella Test) in the presence of rat liver S-9 fraction in TA-98 strain at aconc. of 1000 ug", "format": "functional", "outline": "as §1, with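 “Male Sprague-Dawley rats received Arochlor 1254 (500 mg/kg in corn oil) and were killed 48 h later. Liver” for “Liver”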"}, "[7]": {"species": "Rattus norvegicus", "assay": "Toxicity (Ames Salmonella Test) in the presence of rat liver S-9 fraction in TA-100 strain (4*10e7 dilution)", "format": "organism-based", "outline": "as §2"}, "[8]": {"species": "Rattus norvegicus", "assay": "Mutagenic activity (Ames Salmonella Test) in the presence of rat liver S-9 fraction in TA-100 strain at a conc. of 500 ug", "format": "functional", "outline": "as §1, with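 “Male Sprague-Dawley rats received Arochlor 1254 (500 mg/kg in corn oil) and were killed 48 h later. Liver” for “Liver”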"}, "[9]": {"species": "Rattus norvegicus", "assay": "Mutagenic activity (Ames Salmonella Test) in the presence of rat liver S-9 fraction in TA-98 strain at a conc. of 1000 ug", "format": "functional", "outline": "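Plate-incorporation reversion assay in TA-98 from an overnight nutrient-broth culture (2–3 × 10⁹ bacteria/mL). The compound is in Me₂SO, added last to top agar at 45 °C. NADPH 1 mg/plate. His⁺ revertants are counted after 40 h at 37 °C in the dark.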"}, "[10]": {"species": "Rattus norvegicus", "assay": "Mutagenic activity (Ames Salmonella Test) in the presence of rat liver S-9 fraction in TA-98 strain at a conc. of 500 ug", "format": "functional", "outline": "as §1, with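 “Male Sprague-Dawley rats received Arochlor 1254 (500 mg/kg in corn oil) and were killed 48 h later. Liver” for “Liver”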"}, "[11]": {"species": "Rattus norvegicus", "assay": "Toxicity (Ames Salmonella Test) in the presence of rat liver S-9 fraction in TA-100 strain at a conc. of 500 ug (4*10e6 dilution)", "format": "organism-based", "outline": "as §2"}, "[12]": {"species": "Rattus norvegicus", "assay": "Toxicity (Ames Salmonella Test) in the presence of rat liver S-9 fraction in TA-100 strain at a conc. of 500 ug (4*10e7 dilution)", "format": "organism-based", "outline": "as §2"}}}
{"compound": "CC(C)/[N+]([O-])=C/C(O)COc1cccc2ccccc12", "note": "(stereo unspecified)", "values": [{"measurement": "Mutagenicity", "setting": "[1]", "result": 162}, {"measurement": "Mutagenicity", "setting": "[2]", "result": 18}, {"measurement": "Toxicity", "setting": "[3]", "result": 232}]}
{"compound": "CC(C)N(O)CC(O)COc1cccc2ccccc12.O=C(O)C(=O)O", "note": "(stereo unspecified)", "values": [{"measurement": "Toxicity", "setting": "[4]", "result": 60}, {"measurement": "Mutagenicity", "setting": "[1]", "result": 143}, {"measurement": "Mutagenicity", "setting": "[5]", "result": 61}, {"measurement": "Mutagenicity", "setting": "[2]", "result": 18}, {"measurement": "Mutagenicity", "setting": "[6]", "result": 20}, {"measurement": "Toxicity", "setting": "[3]", "result": 165}, {"measurement": "Toxicity", "setting": "[7]", "result": 18}]}
{"compound": "Br.CC(C)N(O)CC(O)COc1cccc2ccccc12", "note": "(stereo unspecified)", "values": [{"measurement": "Toxicity", "setting": "[4]", "result": 183}, {"measurement": "Mutagenicity", "setting": "[5]", "result": 134}, {"measurement": "Mutagenicity", "setting": "[8]", "result": 117}, {"measurement": "Mutagenicity", "setting": "[9]", "result": 8}, {"measurement": "Mutagenicity", "setting": "[10]", "result": 12}, {"measurement": "Toxicity", "setting": "[11]", "result": 265}, {"measurement": "Toxicity", "setting": "[12]", "result": 28}]}
{"compound": "CC(C)NO", "note": "[ISOPROPYLHYDROXYLAMINE]", "values": [{"measurement": "Mutagenicity", "setting": "[1]", "result": 150}, {"measurement": "Mutagenicity", "setting": "[2]", "result": 18}, {"measurement": "Toxicity", "setting": "[3]", "result": 230}]}
{"compound": "CC(C)N(CC(O)COc1cccc2ccccc12)N=O", "note": "(stereo unspecified)", "values": [{"measurement": "Mutagenicity", "setting": "[1]", "result": 137}, {"measurement": "Mutagenicity", "setting": "[5]", "result": 131}, {"measurement": "Mutagenicity", "setting": "[2]", "result": 14}, {"measurement": "Mutagenicity", "setting": "[9]", "result": 13}, {"measurement": "Toxicity", "setting": "[3]", "result": 255}, {"measurement": "Toxicity", "setting": "[7]", "result": 25}]}
